High-throughput results as filed in PubChem.
This is a sample that favours compounds with a hit; in the whole collection about 1% have one here.
A1 inh: caspase 3/7 activation in MEF A1-2A-BIM cells, primary screen, A1 inhibitor project, cell-based, luminescence, HTS. AID 2462, 2010. 0.066% of 330,000 active. Caspase-Glo 3/7 luminescence, 3 h; percent of clofoctol response, vehicle zero. caspase activation, % (test concentration not listed);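 active means over half of replicate activation scores above 10%, or exactly half above 10 with the replicate mean above 10; inconclusive means replicate mean below 10 yet half the replicates above 10; inactive means over half of replicates below 10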
NLRP3 yeast inh: NALP3 inflammasome inhibitors in reconstituted yeast, primary screen, luminescence, uHTS; Yeast reconstituted NLRP3/ASC/caspase-1, beta-gal luminescence, 24 h; inhibition, % at 10 µM; 0.39% of 330,000 active;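 active means inhibition of 50% or more; inactive means inhibition below 50%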;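 further: plate controls were induced DMSO wells for no effect and uninduced yeast grown without galactose for full effect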
T cell HTS: modulators of CD8 T cell-vesicle binding, primary screen, mouse 2C CD8+ T cells, flow cytometry; response (vesicle binding), % at 7 µM; 0.068% of 330,000 active; 2C CD8+ T cell-vesicle binding; hits give low values; AID 2052, 2009;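 active means response, share of CD8 T cells binding vesicles, and their 90th percentile fluorescence all below set limits, cut at about 80% in these data, passing the limit was not always enough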;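 further: values below 100% mean blocked vesicle binding to the CD8+ T cells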
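Benchmarks: naked versus QL9-loaded vesicles / Assay system: purified 2C TCR transgenic mouse naive CD8+ T cells / Technique: high-throughput flow cytometry with anti-B7-1 and anti-CD8 staining / Timing: Cell–vesicle co-incubation 1.5 h at 37 °C, staining 20 min on ice / Read-out: percent CD8+ FL2 mean versus row control / Probe or stimulus: QL9-loaded Drosophila micro-vesicles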
NALP1 inh: NALP1 inflammasome inhibitors in reconstituted yeast, colorimetric, S. cerevisiae, triplicate retest; S. cerevisiae NALP1/ASC/caspase-1 growth, X-gal OD620, 72 h; inhibition, % at 10 µM; 0.61% of 280,000 active; in the data active means inhibition mostly above about 24%, no sharp cut-off; inactive means mostly below about 32%
Numbers without * were called inactive.

`O=C(Nc1ccc(F)cc1)c1nc(S(=O)(=O)Cc2ccccc2)ncc1Cl` gave A1 inh -0.2, NLRP3 yeast inh 31.9, T cell HTS 132.0 and NALP1 inh -12.5.
COC(=O)C1CCN(Cc2cn(Cc3ccccc3)nc2-c2cc3ccccc3o2)CC1 was read as A1 inh 0.2, NLRP3 yeast inh 20.0, T cell HTS 286.9 and NALP1 inh 32.0*.
Cc1ccccc1Nc1nnc(SCc2cc(=O)n3ccsc3n2)s1 was read as A1 inh 0.1, NLRP3 yeast inh -0.9, T cell HTS 389.2 and NALP1 inh 26.7*.
Screening COc1ccccc1OCC(=O)NCCSCc1ccccc1Cl returned A1 inh 0.4, NLRP3 yeast inh 12.8, T cell HTS 747.2 and NALP1 inh 50.8*.
For O=C(O)COc1ccccc1/C=C1\C(=O)Nc2ccc(Br)cc21 the results were A1 inh 5.3*, NLRP3 yeast inh 29.1, T cell HTS 464.1 and NALP1 inh 8.6.
Screening O=C(Cc1ccc(Cl)cc1)OCC(=O)N1CCCCCC1 returned A1 inh -1.3, NLRP3 yeast inh 12.4 and T cell HTS 61.2*.
CCOC(=O)C(=CNNc1c(C)csc1C(=O)OC)C(=O)OCC was read as A1 inh 0.4, NLRP3 yeast inh 9.0, T cell HTS inactive and NALP1 inh 31.6.
Screening O=C(NC1CCCCC1)N1CCN(C(c2ccccc2)c2ccccc2)CC1 returned A1 inh -0.2, NLRP3 yeast inh 15.3, T cell HTS 112.2 and NALP1 inh 41.0*.
For c1ccc([C@H]2CN3C(=N2)Sc2ccccc23)cc1 the results were A1 inh -12.5, NLRP3 yeast inh 38.3 and T cell HTS 209.0.
CC(C)(C)OC(=O)NCCCCCO was read as A1 inh 0.3, NLRP3 yeast inh 19.6 and T cell HTS 634.6.
For C/C(=N\OC(=O)c1ccc(Br)cc1)c1ccccn1 the results were A1 inh -0.5, NLRP3 yeast inh 13.3, T cell HTS 258.2 and NALP1 inh 29.2.
COCCn1c(-c2ccccc2)csc1=Nc1cccnc1 was read as A1 inh 0.8, NLRP3 yeast inh 8.4, T cell HTS 167.6 and NALP1 inh -16.3.
C[C@H]1CN([C@@H](C)CO)C(=O)Cc2cc(NC(=O)Cc3ccccc3)ccc2O[C@H]1CN(C)C(=O)Nc1cccc2ccccc12 was read as A1 inh 1.5, NLRP3 yeast inh 5.7 and T cell HTS 675.0.
Screening COc1cccc(C(=O)N2CCN(Cc3ccccc3Br)CC2)c1 returned A1 inh 0.7, NLRP3 yeast inh 15.4, T cell HTS 281.0 and NALP1 inh 15.0.
`O=C(C1=C[C@H](c2coc3ccccc3c2=O)C[C@H](OCc2ccc(CO)cc2)O1)N1CCN(Cc2ccc3c(c2)OCO3)CC1` gave A1 inh 0.6, NLRP3 yeast inh 13.2, T cell HTS 261.5 and NALP1 inh 20.5*.
CCc1ccc(-c2ccc(C(=O)O)cc2)nc1 was read as A1 inh -7.3, NLRP3 yeast inh 6.6, T cell HTS 32.9* and NALP1 inh 10.8.
For O=C(c1ccccc1NS(=O)(=O)c1ccc(F)cc1)N1CCOCC1 the results were A1 inh -0.5, NLRP3 yeast inh 8.6, T cell HTS 255.2 and NALP1 inh 3.5.
Screening CC(NCc1ccc(F)cc1)C(=O)NC1CCCCC1 (stereo not given) returned A1 inh 0.6, NLRP3 yeast inh 8.8, T cell HTS 148.5 and NALP1 inh 43.5*.
Screening COC(=O)c1c(C)oc(C)c(C(=O)OC)c1=O returned A1 inh 0.5, NLRP3 yeast inh 8.0, T cell HTS 40.1 and NALP1 inh 21.7*.
Screening Oc1ccc(Br)cc1/C=N/NC(=S)NCCc1ccccc1 returned A1 inh -0.4, NLRP3 yeast inh 12.7, T cell HTS 184.7 and NALP1 inh 11.2.
Screening Cc1cccc(C(=O)NNC(=O)C2CC2)c1 returned A1 inh 0.1, NLRP3 yeast inh 11.0, T cell HTS 221.7 and NALP1 inh 31.4*.
For COc1ccc(C(=O)N2CCN(c3ccc(NC(=O)Cc4ccccc4)cc3)CC2)cc1 the results were A1 inh 0.3, NLRP3 yeast inh 10.3, T cell HTS 0.0* and NALP1 inh 19.6.
CCN(CC)c1ccc(/C=N/n2nnnc2N)c(O)c1 was read as A1 inh -0.4, NLRP3 yeast inh 3.2, T cell HTS 363.9 and NALP1 inh 13.3.
Screening CC(=O)NNC(=S)NC(=O)c1ccc(C)cc1 returned A1 inh -0.6, NLRP3 yeast inh 17.7, T cell HTS 434.0 and NALP1 inh -9.8.
Screening CC(C)Cc1nnc(NC(=O)CCC(=O)N2CCCCC2)s1 returned A1 inh 0.5, NLRP3 yeast inh 11.2, T cell HTS 184.7 and NALP1 inh 5.8.
Screening O=Cc1ccc(OCCOc2ccc([N+](=O)[O-])cc2)cc1 returned A1 inh 0.2, NLRP3 yeast inh 4.3, T cell HTS 261.1 and NALP1 inh 17.6.
CCCCCOc1ccc(Br)cc1CSC(=N)N was read as NALP1 inh 52.3*.
CC1CCCCC1N(C)C1CCN(C(=O)CNC(=O)/C=C/c2cccc(Cl)c2)CC1 (stereo not given) was read as A1 inh 0.2, NLRP3 yeast inh 9.2, T cell HTS 186.4 and NALP1 inh 20.5.
Screening CCOC(=O)/C=C/C(=O)OCC(=O)Nc1ccc(Cl)cc1Cl returned A1 inh 1.6, NLRP3 yeast inh -5.7, T cell HTS 485.9 and NALP1 inh 28.2*.
For CC(=O)Nc1ccc(NC(=O)c2ccccc2C)cc1 the results were A1 inh 0.2, NLRP3 yeast inh 6.9, T cell HTS 498.5 and NALP1 inh 24.1.
Cn1cc(S(=O)(=O)N2CCNCC2)cc1C(N)=O was read as A1 inh -0.8, NLRP3 yeast inh 27.2 and T cell HTS 583.1.
Screening O=C(NCCCl)NNc1c(Cl)cc(Cl)cc1Cl returned A1 inh 0.0, NLRP3 yeast inh 10.6, T cell HTS 313.4 and NALP1 inh 30.7*.
For COCCCN1CCN(C2Cc3ccccc3Sc3ccc(Cl)cc32)CC1 (stereo not given) the results were A1 inh 0.3, NLRP3 yeast inh 20.5, T cell HTS 113.8 and NALP1 inh 53.6*.
